In PubChem BioAssay:
Active and inactive are the calls of the source.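 Rule for the calls, unless noted: active = viability at or below 30% in both replicate assays; inconclusive = viability at or below 30% in just one of the two assays; inactive = the rest.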

Assays:
[1] = reducers of endogenous Her2 protein level, primary screen, SKBR3 breast tumor cells, AlphaScreen, ATP viability (AID 461;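 active = Her2 level under about 52% in both replicate screens, with viability over 70% of control, limit read from the data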;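 for Her2 level: lower value means less Her2 protein in the cells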;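 for viability: percent of carrier control wells set as 100% viability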); details: 18-24 h, measured here: SKBR3 viability, ATP luminescence, at 10 µM
[2] = target: Receptor tyrosine-protein kinase erbB-2 (Homo sapiens) (UniProt P04626); test: as above; details: 18-24 h, at 10 µM, stronger effect = lower value
Sequence of Receptor tyrosine-protein kinase erbB-2 (Homo sapiens) (P04626 whole entry, looked up): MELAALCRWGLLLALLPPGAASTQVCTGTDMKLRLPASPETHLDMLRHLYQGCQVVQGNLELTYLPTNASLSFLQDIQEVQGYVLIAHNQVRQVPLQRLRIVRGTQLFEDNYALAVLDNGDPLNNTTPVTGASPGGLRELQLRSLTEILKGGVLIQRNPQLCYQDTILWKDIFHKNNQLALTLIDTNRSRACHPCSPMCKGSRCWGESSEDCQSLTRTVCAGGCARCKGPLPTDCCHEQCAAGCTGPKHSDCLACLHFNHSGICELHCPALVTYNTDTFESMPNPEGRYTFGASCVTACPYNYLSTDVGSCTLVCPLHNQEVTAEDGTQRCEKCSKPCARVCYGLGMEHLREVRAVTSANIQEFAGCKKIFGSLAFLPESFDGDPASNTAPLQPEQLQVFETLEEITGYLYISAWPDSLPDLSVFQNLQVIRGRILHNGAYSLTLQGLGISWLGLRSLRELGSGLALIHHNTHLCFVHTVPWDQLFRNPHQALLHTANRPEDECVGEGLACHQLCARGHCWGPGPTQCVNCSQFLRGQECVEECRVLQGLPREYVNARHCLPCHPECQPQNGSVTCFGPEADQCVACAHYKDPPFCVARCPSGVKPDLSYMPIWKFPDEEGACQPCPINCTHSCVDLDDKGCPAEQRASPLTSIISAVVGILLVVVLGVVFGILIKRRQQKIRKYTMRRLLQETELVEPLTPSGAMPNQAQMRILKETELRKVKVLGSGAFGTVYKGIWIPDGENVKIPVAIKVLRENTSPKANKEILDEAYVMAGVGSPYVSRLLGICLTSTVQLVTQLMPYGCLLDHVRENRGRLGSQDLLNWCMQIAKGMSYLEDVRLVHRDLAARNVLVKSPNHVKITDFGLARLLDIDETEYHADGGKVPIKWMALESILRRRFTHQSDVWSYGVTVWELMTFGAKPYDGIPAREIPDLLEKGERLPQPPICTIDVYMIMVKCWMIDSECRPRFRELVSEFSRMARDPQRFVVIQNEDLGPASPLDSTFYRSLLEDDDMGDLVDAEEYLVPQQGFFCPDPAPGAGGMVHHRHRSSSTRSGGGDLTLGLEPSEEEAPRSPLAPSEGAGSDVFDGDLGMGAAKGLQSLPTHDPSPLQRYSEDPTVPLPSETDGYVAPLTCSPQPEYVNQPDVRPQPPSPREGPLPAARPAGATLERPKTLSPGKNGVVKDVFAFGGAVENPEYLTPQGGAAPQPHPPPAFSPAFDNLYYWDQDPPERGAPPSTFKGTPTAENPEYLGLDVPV

[3] = SK-BR-3 cell growth inhibitors, pilot screen, 24 h, human (AID 572;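 active = viability at or below 10% of carrier control in both of two separate runs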;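 note: compound exposure lasted between 18 and 24 h rather than exactly 24 h; 100% = carrier-treated control wells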); details: SK-BR-3 viability, CellTiter-Glo luminescence, at 10 µM, stronger effect = lower value
[4] = HUVEC growth inhibition – cell-based, human, primary screen (AID 575); details: HUVEC proliferation, CellTiter-Glo luminescence, 72 h; at 10 µM; stronger effect = lower value;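 note: 100% = median of untreated cell wells with 0.1% DMSO on each plate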
Method in brief: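 Timing: 72 h treatment at 37 °C; material: HUVEC primary cells; technique: CellTiter-Glo luminescence measuring cellular ATP; controls: vehicle and MePR control wells; measure: percent of median DMSO-control luminescence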

[5] = growth inhibitors of H69AR lung tumor, primary screen, human, duplicate replicates (AID 580;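 active = viability at or under a set limit in both replicates, limit being median viability minus 3 SD, cut at about 48% in these data, passing the limit was not always enough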;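 note: 100% = mean luminescence of untreated wells and 0% = no signal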); details: H69AR lung tumor cells viability, ATP luminescence, 72 h; at 10 µM; stronger effect = lower value
[6] = reversal of MRP1-mediated doxorubicin resistance, pilot screen, H69AR cells, doxorubicin co-treatment (AID 601;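 active = viability loss from added drug above about 55%, and viability with drug at most 40%, in both replicates, limit read from the data, passing the limit was not always enough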); details: CellTiter-Glo, 72 h, at 10 µM; for differential viability (reversal): stronger effect = higher value
[7] = 384-well plate pilot, post-Golgi transport modulator project, inhibition of yeast transport mutant growth (AID 636; in the data active = inhibition above about 31%); details: absorbance 615 nm, about 18 h, stronger effect = higher value
[8] = growth suppression of yeast trafficking mutant, preliminary HTS, modulators of trafficking downstream of Golgi apparatus project, 1536-format plate, OD 615 nm (AID 637; in the data active = inhibition above about 30%); details: yeast transport mutant growth, absorbance 615 nm, 18 h; stronger effect = higher value
[9] = H69AR cells + 2 uM doxorubicin, measured here: viability with 2 uM doxorubicin, stronger effect = lower value
[10] = H69AR cells, compound alone cytotoxicity

Compound	viability [1] [%]	Her2 level [2]	viability [3]	viability [4]	viability [5]	differential viability (reversal) ([6]; H69AR cells + 2 uM doxorubicin)	viability [6, 9] [%]	viability [6, 10] [%]	inhibition [7]	inhibition [8]
O=C(CN1CCN(c2nc(-c3ccccc3)cs2)CC1)Nc1ccc2c(c1)OCO2	90.5	99% (inactive)	90.5% (inactive)	89.9% (inactive)	101% (inactive)	5.71% (inactive)	95.5	101	-3.87% (inactive)	-7.1% (inactive)
COc1ccccc1N1CCN(C(=O)c2ccc3nc(-c4ccco4)c(-c4ccco4)nc3c2)CC1	103	79.5% (inactive)	103% (inactive)	48.5% (inactive)	69.6% (inactive)	-8.06% (inactive)	77.6	69.6	-4.67% (inactive)	-4.1% (inactive)
COc1ccccc1N(C)S(=O)(=O)c1ccc(C(=O)NC2=NCCS2)cc1	104	95% (inactive)	104% (inactive)	85.8% (inactive)	96.2% (inactive)	-3.23% (inactive)	99.5	96.2	0% (inactive)	-5.4% (inactive)
Cc1ccc(CCNC(=O)C2CCN(S(=O)(=O)c3cccc4nsnc34)CC2)cc1	93.5	108% (inactive)	93.5% (inactive)	107% (inactive)	95.6% (inactive)	-3.61% (inactive)	99.2	95.6	2.13% (inactive)	0.33% (inactive)
COc1ccc(NC(=O)C23CCC(C)(C(=O)C2)C3(C)C)cc1 (stereo not given)	92.5	102% (inactive)	92.5% (inactive)	105% (inactive)	102% (inactive)	2.21% (inactive)	99.3	102	-1.07% (inactive)	0.48% (inactive)
COC(=O)Cn1c(C)nc2c(sc3nc(C)cc(C)c32)c1=O	110	113% (inactive)	110% (inactive)	105% (inactive)	97.6% (inactive)	7.48% (inactive)	90.1	97.6	-4.61% (inactive)	2.79% (inactive)
COc1ccccc1-c1nc(SCc2ccccn2)n[nH]1	104	78.5% (inactive)	104% (inactive)	98.3% (inactive)	97.2% (inactive)	5.32% (inactive)	91.9	97.2	-1.89% (inactive)	-2.06% (inactive)
CCOc1ccc(C(CC(=O)O)NC(=O)c2ccco2)cc1OC (stereo not given)	102	102% (inactive)	102% (inactive)	104% (inactive)	94.2% (inactive)	1.89% (inactive)	92.3	94.2	-6.76% (inactive)	-1.33% (inactive)
CC1Cc2ccccc2N1C(=O)c1cnsn1 (stereo not given)	136	103% (inactive)	136% (inactive)	86.3% (inactive)	97.8% (inactive)	10.4% (inactive)	87.4	97.8	-6.71% (inactive)	-10.8% (inactive)
Cc1ccccc1-c1nc(CS(=O)(=O)CC(=O)NCc2ccccc2)c(C)o1	93.5	100% (inactive)	93.5% (inactive)	87.8% (inactive)	96.5% (inactive)	6.09% (inactive)	90.4	96.5	-7.07% (inactive)	-2.3% (inactive)
CCOC(=O)C1(C(=O)OCC)C(c2ccccc2)CC(O)N1C(C)=O (stereo not given)	116	95% (inactive)	116% (inactive)	89.1% (inactive)	86.2% (inactive)	6.16% (inactive)	80	86.2	-6.18% (inactive)	2.54% (inactive)
COCCn1c(CN(Cc2ccccc2)Cc2ccccc2)nc2c1c(=O)n(C)c(=O)n2C	81	96% (inactive)	81% (inactive)	81.2% (inactive)	81.2% (inactive)	-11.8% (inactive)	93	81.2	-1.87% (inactive)	1.5% (inactive)
O=C(Nc1ccc2c(c1)OCO2)c1ccc(Br)c(S(=O)(=O)N2CCCC2)c1	98.5	80.5% (inactive)	98.5% (inactive)	58% (inactive)	94% (inactive)	1.82% (inactive)	92.2	94	-1.32% (inactive)	-0.16% (inactive)
Cc1ccc(S(=O)(=O)Cn2nnnc2CN(Cc2ccco2)Cc2cccs2)cc1	91.5	97.5% (inactive)	91.5% (inactive)	104% (inactive)	80.6% (inactive)	4.66% (inactive)	75.9	80.6	-5.87% (inactive)	-7.87% (inactive)
CC(=O)Nc1ccc(NC(=O)c2cc(C)nn2-c2ccccc2)cc1	84	116% (inactive)	84% (inactive)	89.5% (inactive)	108% (inactive)	12.7% (inactive)	95.5	108	2.53% (inactive)	-7.9% (inactive)
CCOC(=O)COc1ccc(S(=O)(=O)N2CCc3ccccc3C2)cc1	111	102% (inactive)	111% (inactive)	9.96% (active)	96.7% (inactive)	13.7% (inactive)	83	96.7	-1.97% (inactive)	0.65% (inactive)
O=C(O)c1ccc2noc(-c3ccccc3)c2c1	127	106% (inactive)	127% (inactive)	86.9% (inactive)	97.8% (inactive)	5.36% (inactive)	92.4	97.8	-4.74% (inactive)	-4% (inactive)
O=S(=O)(c1ccc(OCC(O)CN2CCN(c3ccccc3)CC2)cc1)N1CCOCC1 (stereo not given)	100	90% (inactive)	100% (inactive)	110% (inactive)	96.4% (inactive)	5.24% (inactive)	91.2	96.4	-7.57% (inactive)	-3.67% (inactive)
O=C(Nc1cccc2c1CCCC2)C1CCN(c2nnnn2-c2ccccc2)CC1	92	99% (inactive)	92% (inactive)	97.7% (inactive)	89.2% (inactive)	5.29% (inactive)	83.9	89.2	-0.13% (inactive)	-6.45% (inactive)
Nc1nc2n(n1)C(c1cccc(Cl)c1)CC(c1ccc(F)cc1)N2 (stereo not given)	86.5	97.5% (inactive)	86.5% (inactive)	106% (inactive)	100% (inactive)	-10.5% (inactive)	111	100	-5.47% (inactive)	-0.83% (inactive)
CCn1c(SCC(=O)c2ccc(Cl)cc2)nnc1-c1ccoc1C	118	104% (inactive)	118% (inactive)	98.2% (inactive)	93.6% (inactive)	4% (inactive)	89.6	93.6	-2.84% (inactive)	-0.98% (inactive)
CC(C)COC(=O)C(C#N)c1nc2ccccc2nc1N1CCN(Cc2ccccc2)CC1 (stereo not given)	76	85.5% (inactive)	76% (inactive)	64.7% (inactive)	74.7% (inactive)	-5.91% (inactive)	80.6	74.7	-4.53% (inactive)	14.3% (inactive)
Cc1coc(NC(=O)CSc2nc(-c3ccncc3)cc(C(F)(F)F)c2C#N)n1	106	71% (inactive)	106% (inactive)	79% (inactive)	71.8% (inactive)	1.41% (inactive)	70.4	71.8	-2.5% (inactive)	0.73% (inactive)
CCOC(=O)N1CCN(CC(=O)Nc2c(C(=O)OC)[nH]c3cccc(Cl)c23)CC1	102	97.5% (inactive)	102% (inactive)	91.9% (inactive)	86.6% (inactive)	-1.14% (inactive)	87.8	86.6	-6.08% (inactive)	8.5% (inactive)
c1ccc(-c2csc(N3CCCCCC3)n2)cc1	91.5	104% (inactive)	91.5% (inactive)	104% (inactive)	100% (inactive)	14.9% (inactive)	85.6	100	-0.27% (inactive)	-4.35% (inactive)
N/C(Cn1nnc(-c2ccccc2)n1)=N\O	97	87.5% (inactive)	97% (inactive)	112% (inactive)	107% (inactive)	11% (inactive)	96.3	107	-2.5% (inactive)	-5.08% (inactive)
COc1ccc(C2(C(=O)Nc3c(C)n(C)n(-c4ccccc4)c3=O)CCCC2)cc1OC	94	91.5% (inactive)	94% (inactive)	98.5% (inactive)	106% (inactive)	21.9% (inactive)	84.1	106	-2.4% (inactive)	1.43% (inactive)
COc1cccc(OCCOCCN(C)CCO)c1	124	124% (inactive)	124% (inactive)	84.4% (inactive)	97.3% (inactive)	7.71% (inactive)	89.6	97.3	-4.93% (inactive)	-1.45% (inactive)
CC1(C)Cc2noc(N)c2C(C)(C)N1OC(=O)c1cccs1	103	95.5% (inactive)	103% (inactive)	99.1% (inactive)	102% (inactive)	8.28% (inactive)	94.2	102	-4.08% (inactive)	-5.08% (inactive)
